# Among all 200,000 compounds or so, about 2,000 (1%) were called active.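 How the source made its calls: active means inhibition above the campaign mean inhibition of all tested compounds plus 3 SD (cut at about 20% in these data); inactive means the rest.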 The full list was thinned out, with actives kept by preference.
# Target: Neuropeptide Y receptor type 1 (Homo sapiens) (UniProt P25929)
# Experiment: blockers of human neuropeptide Y Y1 receptor – cell-based, primary screen (AID 1040);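 further: 0% = DMSO wells given NPY plus isoproterenol and 100% = isoproterenol alone without NPY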
# Settings: HEK293-CNG Y1 cells, membrane potential fluorescence; at 3.6 µM; stronger effect = higher value
# Procedure, shortened: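 Material: HEK293 cells with Y1 receptor plus CNG channel; times: compound incubation 1 h at room temperature, readout 45 min post-stimulation; signal: fluorescence, membrane potential probe; read-out basis: fluorescence ratio normalized to % inhibition between controls; benchmarks: full-block control isoproterenol-only wells, zero-block control NPY plus isoproterenol wells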
# Chain of Neuropeptide Y receptor type 1 (Homo sapiens) (P25929 whole entry, looked up): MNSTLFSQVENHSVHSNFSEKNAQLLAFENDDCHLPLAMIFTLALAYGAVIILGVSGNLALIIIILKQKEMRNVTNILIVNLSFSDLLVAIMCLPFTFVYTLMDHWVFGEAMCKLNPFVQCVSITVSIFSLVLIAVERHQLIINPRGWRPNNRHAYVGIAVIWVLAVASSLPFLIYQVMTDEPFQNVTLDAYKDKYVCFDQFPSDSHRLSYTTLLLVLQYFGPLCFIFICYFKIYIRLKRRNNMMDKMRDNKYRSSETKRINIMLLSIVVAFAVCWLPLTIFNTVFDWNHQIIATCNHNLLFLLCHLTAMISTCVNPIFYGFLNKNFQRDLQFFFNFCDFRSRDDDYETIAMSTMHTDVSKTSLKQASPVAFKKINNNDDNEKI
row,Structure (SMILES),inhibition
1,N=c1ccccn1Cc1ccccc1,-3.41% (inactive)
2,CCOC(=O)c1c(N)n(CCN2CCOCC2)c2nc3ccccc3nc12,-2.58% (inactive)
3,NC(=O)Cn1cc(C(=O)c2ccccc2F)c2ccccc21,4.87% (inactive)
4,COc1ccc(C(=O)C2CCCN(Cc3ccc(C)s3)C2)cc1OC (stereo not given),-3.61% (inactive)
5,CCOC(=O)c1c(N)n(Cc2ccccc2)c2nc3ccccc3nc12,26.8% (active)
6,N#Cc1ccc(Cn2cc(C(=O)c3ccco3)c3ccccc32)cc1,21.4% (active)
7,O=C(CN1CCCC1=O)NCCc1ccccc1,-2.4% (inactive)
8,CCc1nnc(NS(=O)(=O)c2ccc(N=Cc3c(O)n(-c4ccccc4)c(=O)[nH]c3=O)cc2)s1,12.6% (inactive)
9,COc1cc(Cn2c(N)c(C(=O)NCc3ccco3)c3nc4ccccc4nc32)cc(OC)c1OC,-7.12% (inactive)
10,CC(C)Oc1cccc(C(=O)C2CCCN(C3CCOCC3)C2)c1 (stereo not given),1.82% (inactive)

# From PubChem BioAssay AID1040 (The Scripps Research Institute Molecular Screening Center, 2008)
